Reference: ChEMBL document CHEMBL3124843, “Synthesis, cytostatic, antimicrobial, and anti-HCV activity of 6-substituted 7-(het)aryl-7-deazapurine ribonucleosides” (J Med Chem, 2014)
Activity calls are given as the source filed them. No rule for the calls is given here.

Assays:
HepG2 = experiment: Antiproliferative activity against human HepG2 cells after 72 hrs by XTT assay; assay type: functional, cell-based; details: HepG2, 72 h
Candida albicans = experiment: Antifungal activity against Candida albicans after 48 hrs; assay type: functional, organism-based
A549 = experiment: Cytostatic activity against human A549 cells after 72 hrs by MTT assay; assay type: functional, cell-based; details: A549, 72 h
Procedure, shortened: (§1)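 IC50 is the concentration that cuts cell growth by 50%, read by quantitative metabolic MTT staining after a 3-day treatment. The resistant sublines were made by raising the concentration of the cytotoxic drug step by step. CEM-DNR-bulk (daunorubicin-selected) stably overexpresses mrp-1. K562-TAX (paclitaxel-selected) expresses only mdr-1. HCT116p53−/− carries null p53 alleles. BJ and MRC-5 are nonmalignant fibroblasts.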

Hepatitis C virus [1] = experiment: Antiviral activity against Hepatitis C virus subtype 1b infected in human HuH7 cells; assay type: functional, organism-based, Hepacivirus hominis; details: genotype 1b, Huh-7
HCT-116 [2] = experiment: Cytostatic activity against human HCT116 cells after 72 hrs by MTT assay; assay type: functional, cell-based; details: HCT-116, 72 h; procedure, shortened: as §1
Pseudomonas aeruginosa [3] = experiment: Antibacterial activity against Pseudomonas aeruginosa CCM 3955 after 24 hrs; assay type: functional, organism-based
[4] = Antiproliferative activity against human HeLaS3 cells after 72 hrs by XTT assay; assay type: functional, cell-based; details: HeLa S3, 72 h
Procedure, shortened: (§2)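 Antiproliferative test on HL-60 promyelocytic leukemia and HeLa S3 cervical carcinoma cells growing in liquid suspension.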

CCRF-CEM = experiment: Cytostatic activity against human CCRF-CEM cells after 72 hrs by MTT assay; assay type: functional, cell-based; procedure, shortened: as §1
Hepatitis C virus [5] = experiment: Antiviral activity against Hepatitis C virus subtype 2a infected in human HuH7 cells; assay type: functional, organism-based, Hepacivirus hominis; details: genotype 2a, Huh-7
Candida tropicalis = experiment: Antifungal activity against Candida tropicalis after 48 hrs; assay type: functional, organism-based
[6] = Cytotoxicity against human HuH7 cells infected with Hepatitis C virus subtype 2a; assay type: cell-based, Huh-7
Pseudomonas aeruginosa [7] = experiment: Antibacterial activity against multi-resistant Pseudomonas aeruginosa A/16575 after 24 hrs; assay type: functional, organism-based
[8] = system: Staphylococcus haemolyticus; experiment: Antibacterial activity against methicillin-resistant Staphylococcus haemolyticus A/16568 after 24 hrs; assay type: functional, organism-based
K562 [9] = experiment: Cytostatic activity against human K562 cells after 72 hrs by MTT assay; assay type: functional, cell-based; details: K562, 72 h; procedure, shortened: as §1
Candida parapsilosis = experiment: Antifungal activity against Candida parapsilosis after 48 hrs; assay type: functional, organism-based
Escherichia coli [10] = experiment: Antibacterial activity against Escherichia coli CCM 3954 after 24 hrs; assay type: functional, organism-based
HL-60 = experiment: Antiproliferative activity against human HL60 cells after 72 hrs by XTT assay; assay type: functional, cell-based; details: HL-60, 72 h; procedure, shortened: as §2
Staphylococcus aureus [11] = experiment: Antibacterial activity against methicillin-resistant Staphylococcus aureus MRSA 4591 after 24 hrs; assay type: functional, organism-based
K562 [12] = experiment: Cytostatic activity against paclitaxel-resistant human K562 cells after 72 hrs by MTT assay; assay type: functional, cell-based; details: K562, 72 h; procedure, shortened: as §1
MRC5 = experiment: Cytostatic activity against human MRC5 cells after 72 hrs by MTT assay; assay type: ADME, cell-based; details: MRC5, 72 h; procedure, shortened: as §1
Enterococcus faecalis = experiment: Antibacterial activity against Enterococcus faecalis CCM 4224 after 24 hrs; assay type: functional, organism-based
[13] = Cytostatic activity against human CEM-DNR-bulk cells after 72 hrs by MTT assay; assay type: functional, cell-based; procedure, shortened: as §1
Pichia kudriavzevii = experiment: Antifungal activity against Candida crusei after 48 hrs; assay type: functional, organism-based
BJ = experiment: Cytostatic activity against human BJ cells after 72 hrs by MTT assay; assay type: ADME, cell-based; procedure, shortened: as §1
Escherichia coli [14] = experiment: Antibacterial activity against multi-resistant Escherichia coli C/16702 after 24 hrs; assay type: functional, organism-based
HCT-116 [15] = experiment: Cytostatic activity against p53-deficient human HCT116 cells after 72 hrs by MTT assay; assay type: functional, cell-based; details: HCT-116, 72 h; procedure, shortened: as §1
[16] = Cytotoxicity against human HuH7 cells infected with Hepatitis C virus subtype 1b; assay type: cell-based, Huh-7
Staphylococcus aureus [17] = experiment: Antibacterial activity against Staphylococcus aureus CCM 3953 after 24 hrs; assay type: functional, organism-based

With C#Cc1cn([C@@H]2O[C@H](CO)[C@@H](O)[C@H]2O)c2ncnc(NC)c12 the IC50 (HepG2) was > 15 µM, the Activity (Candida albicans) was “inactive” and the IC50 (A549) was > 20 µM. The EC50 (Hepatitis C virus [1]) was 0.35 µM, the IC50 (HCT-116 [2]) was > 20 µM and the Activity (Pseudomonas aeruginosa [3]) was “inactive”. For the same molecule, the IC50 [4] was > 20 µM, the IC50 (CCRF-CEM) was > 20 µM and the EC50 (Hepatitis C virus [5]) was > 44 µM. For the same molecule, the Activity (Candida tropicalis) was “inactive”, the CC50 [6] was > 44 µM and the Activity (Pseudomonas aeruginosa [7]) was “inactive”. For the same molecule, the Activity [8] was “inactive”, the IC50 (K562 [9]) was > 20 µM and the Activity (Candida parapsilosis) was “inactive”. The Activity (Escherichia coli [10]) was “inactive”, the IC50 (HL-60) was 9.06 µM and the Activity (Staphylococcus aureus [11]) was “inactive”. The IC50 (K562 [12]) was 1.38 µM, the IC50 (MRC5) was > 100 µM and the Activity (Enterococcus faecalis) was “inactive”. For the same molecule, the IC50 [13] was 18.5 µM, the Activity (Pichia kudriavzevii) was “inactive” and the IC50 (BJ) was 86 µM. The Activity (Escherichia coli [14]) was “inactive”, the IC50 (HCT-116 [15]) was > 20 µM and the CC50 [16] was > 44 µM. For the same molecule, the Activity (Staphylococcus aureus [17]) was “inactive”.
For Cc1nc(N)c2c(-c3ccsc3)cn([C@@H]3O[C@H](CO)[C@@H](O)[C@H]3O)c2n1, the IC50 (HepG2) was > 20 µM, the Activity (Candida albicans) was “inactive” and the IC50 (A549) was > 20 µM. For the same molecule, the EC50 (Hepatitis C virus [1]) was 28.7 µM, the IC50 (HCT-116 [2]) was > 20 µM and the Activity (Pseudomonas aeruginosa [3]) was “inactive”. The IC50 [4] was > 20 µM, the IC50 (CCRF-CEM) was > 20 µM and the EC50 (Hepatitis C virus [5]) was > 44 µM. The Activity (Candida tropicalis) was “inactive”, the CC50 [6] was > 44 µM and the Activity (Pseudomonas aeruginosa [7]) was “inactive”. The Activity [8] was “inactive”, the IC50 (K562 [9]) was > 20 µM and the Activity (Candida parapsilosis) was “inactive”. For the same molecule, the Activity (Escherichia coli [10]) was “inactive”, the IC50 (HL-60) was > 20 µM and the Activity (Staphylococcus aureus [11]) was “inactive”. For the same molecule, the IC50 (K562 [12]) was > 20 µM, the IC50 (MRC5) was > 100 µM and the Activity (Enterococcus faecalis) was “inactive”. The IC50 [13] was > 20 µM, the Activity (Pichia kudriavzevii) was “inactive” and the IC50 (BJ) was > 100 µM. The Activity (Escherichia coli [14]) was “inactive”, the IC50 (HCT-116 [15]) was > 20 µM and the CC50 [16] was > 44 µM. The Activity (Staphylococcus aureus [17]) was “inactive”.
For Nc1nc(N)c2c(-c3ccccc3)cn([C@@H]3O[C@H](CO)[C@@H](O)[C@H]3O)c2n1, the IC50 (HepG2) was > 20 µM, the Activity (Candida albicans) was “inactive” and the IC50 (A549) was > 20 µM. For the same molecule, the EC50 (Hepatitis C virus [1]) was > 44 µM, the IC50 (HCT-116 [2]) was > 20 µM and the Activity (Pseudomonas aeruginosa [3]) was “inactive”. For the same molecule, the IC50 [4] was > 20 µM, the IC50 (CCRF-CEM) was > 20 µM and the EC50 (Hepatitis C virus [5]) was > 44 µM. For the same molecule, the Activity (Candida tropicalis) was “inactive”, the CC50 [6] was > 44 µM and the Activity (Pseudomonas aeruginosa [7]) was “inactive”. The Activity [8] was “inactive”, the IC50 (K562 [9]) was > 20 µM and the Activity (Candida parapsilosis) was “inactive”. The Activity (Escherichia coli [10]) was “inactive”, the IC50 (HL-60) was > 15 µM and the Activity (Staphylococcus aureus [11]) was “inactive”. For the same molecule, the IC50 (K562 [12]) was > 20 µM, the IC50 (MRC5) was > 100 µM and the Activity (Enterococcus faecalis) was “inactive”. The IC50 [13] was > 20 µM, the Activity (Pichia kudriavzevii) was “inactive” and the IC50 (BJ) was > 100 µM. For the same molecule, the Activity (Escherichia coli [14]) was “inactive”, the IC50 (HCT-116 [15]) was > 20 µM and the CC50 [16] was > 44 µM. For the same molecule, the Activity (Staphylococcus aureus [17]) was “inactive”.
For O=c1[nH]cnc2c1c(-c1ccccc1)cn2[C@@H]1O[C@H](CO)[C@@H](O)[C@H]1O, the IC50 (HepG2) was > 20 µM, the Activity (Candida albicans) was “inactive” and the IC50 (A549) was > 100 µM. For the same molecule, the EC50 (Hepatitis C virus [1]) was > 44 µM, the IC50 (HCT-116 [2]) was > 100 µM and the Activity (Pseudomonas aeruginosa [3]) was “inactive”. The IC50 [4] was > 20 µM, the IC50 (CCRF-CEM) was > 100 µM and the EC50 (Hepatitis C virus [5]) was > 44 µM. The Activity (Candida tropicalis) was “inactive”, the CC50 [6] was > 44 µM and the Activity (Pseudomonas aeruginosa [7]) was “inactive”. The Activity [8] was “inactive”, the IC50 (K562 [9]) was > 20 µM and the Activity (Candida parapsilosis) was “inactive”. For the same molecule, the Activity (Escherichia coli [10]) was “inactive”, the IC50 (HL-60) was > 20 µM and the Activity (Staphylococcus aureus [11]) was “inactive”. For the same molecule, the IC50 (K562 [12]) was > 20 µM, the IC50 (MRC5) was > 100 µM and the Activity (Enterococcus faecalis) was “inactive”. The IC50 [13] was > 20 µM, the Activity (Pichia kudriavzevii) was “inactive” and the IC50 (BJ) was > 100 µM. The Activity (Escherichia coli [14]) was “inactive”, the IC50 (HCT-116 [15]) was > 20 µM and the CC50 [16] was > 44 µM. For the same molecule, the Activity (Staphylococcus aureus [17]) was “inactive”.
